For assay [1], the target named is T1, Lutropin-choriogonadotropic hormone receptor (Homo sapiens, UniProt P22888). The assay can be described thus: Agonist activity at human LH receptor expressed in CHO-K1 cells assessed as stimulation of luciferase activity by CRE-driven luciferase reporter gene assay. In kind it is functional, cell-based. The method in brief:
(§1)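 EC50 or IC50 values were fitted from concentration–effect curves. Data come from two independent experiments, each run in duplicate, with SD generally below 0.3.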

For assay [2], the target named is T1, Lutropin-choriogonadotropic hormone receptor. The assay can be described thus: Antagonist activity at human LH receptor expressed in CHO-K1 cells assessed as inhibition of LH-induced luciferase activity by CRE-driven luciferase reporter gene assay. The class given is functional, cell-based. Background: A reporter such as luciferase makes a cellular process visible.

Assay [3] addresses T2, Follicle-stimulating hormone receptor (Homo sapiens, UniProt P23945).
T2 sequence (P23945 whole entry): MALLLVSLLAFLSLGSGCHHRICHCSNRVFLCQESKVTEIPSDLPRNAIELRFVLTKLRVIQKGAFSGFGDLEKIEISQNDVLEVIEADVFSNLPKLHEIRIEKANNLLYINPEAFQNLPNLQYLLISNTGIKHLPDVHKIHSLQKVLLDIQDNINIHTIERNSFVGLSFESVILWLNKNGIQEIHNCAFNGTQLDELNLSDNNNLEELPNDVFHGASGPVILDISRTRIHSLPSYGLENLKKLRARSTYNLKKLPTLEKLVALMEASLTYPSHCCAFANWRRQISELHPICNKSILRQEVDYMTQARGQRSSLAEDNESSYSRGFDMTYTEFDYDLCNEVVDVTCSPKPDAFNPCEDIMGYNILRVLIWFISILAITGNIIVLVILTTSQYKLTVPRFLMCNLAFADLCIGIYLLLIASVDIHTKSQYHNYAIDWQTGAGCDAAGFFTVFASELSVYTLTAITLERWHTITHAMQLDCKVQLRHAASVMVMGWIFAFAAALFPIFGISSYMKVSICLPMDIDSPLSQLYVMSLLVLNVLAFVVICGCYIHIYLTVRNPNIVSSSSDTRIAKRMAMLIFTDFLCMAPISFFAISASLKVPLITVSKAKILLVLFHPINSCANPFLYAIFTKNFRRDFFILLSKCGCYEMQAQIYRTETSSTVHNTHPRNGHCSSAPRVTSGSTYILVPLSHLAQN
The assay can be described thus: Antagonist activity at human FSHR receptor expressed in CHO-K1 cells assessed as inhibition of FSH-induced luciferase activity by CRE-driven luciferase reporter gene assay relative to control.

Assay [4] deals with T3, Follicle-stimulating hormone receptor (Homo sapiens) (UniProt P23945).
T3 sequence (whole entry): T2 sequence (P23945 whole entry)
The assay can be described thus: Antagonist activity at human FSHR receptor expressed in CHO-K1 cells assessed as inhibition of FSH-induced luciferase activity at 10 uM by CRE-driven luciferase reporter gene assay relative to control.

Assay [5] addresses T2, Follicle-stimulating hormone receptor. The assay can be described thus: Agonist activity at human FSHR receptor expressed in CHO-K1 cells assessed as stimulation of luciferase activity by CRE-driven luciferase reporter gene assay. In kind it is functional, cell-based. The method in brief: as §1
The target of assay [6] is T3, Follicle-stimulating hormone receptor (Homo sapiens). The assay can be described thus: Agonist activity at human FSHR receptor expressed in CHO-K1 cells assessed as stimulation of luciferase activity by CRE-driven luciferase reporter gene assay relative to control. In kind it is functional, cell-based.
For assay [7] the target is unchanged. The assay can be described thus: Agonist activity at human FSHR receptor expressed in CHO-K1 cells assessed as stimulation of luciferase activity at 10 uM by CRE-driven luciferase reporter gene assay relative to control. In kind it is functional, cell-based.

As usually defined, the EC50 is the concentration needed to bring the measured effect to its halfway point. Broadly, the IC50 is the concentration at which inhibition is half-maximal. The term Emax denotes the size of the effect at its maximum, as opposed to the concentration needed.

Molecules are shown by their SMILES. Active and inactive are the calls of the source. The calls are words filed in the database; no cut-off is given here.

T1 sequence (P22888 whole entry): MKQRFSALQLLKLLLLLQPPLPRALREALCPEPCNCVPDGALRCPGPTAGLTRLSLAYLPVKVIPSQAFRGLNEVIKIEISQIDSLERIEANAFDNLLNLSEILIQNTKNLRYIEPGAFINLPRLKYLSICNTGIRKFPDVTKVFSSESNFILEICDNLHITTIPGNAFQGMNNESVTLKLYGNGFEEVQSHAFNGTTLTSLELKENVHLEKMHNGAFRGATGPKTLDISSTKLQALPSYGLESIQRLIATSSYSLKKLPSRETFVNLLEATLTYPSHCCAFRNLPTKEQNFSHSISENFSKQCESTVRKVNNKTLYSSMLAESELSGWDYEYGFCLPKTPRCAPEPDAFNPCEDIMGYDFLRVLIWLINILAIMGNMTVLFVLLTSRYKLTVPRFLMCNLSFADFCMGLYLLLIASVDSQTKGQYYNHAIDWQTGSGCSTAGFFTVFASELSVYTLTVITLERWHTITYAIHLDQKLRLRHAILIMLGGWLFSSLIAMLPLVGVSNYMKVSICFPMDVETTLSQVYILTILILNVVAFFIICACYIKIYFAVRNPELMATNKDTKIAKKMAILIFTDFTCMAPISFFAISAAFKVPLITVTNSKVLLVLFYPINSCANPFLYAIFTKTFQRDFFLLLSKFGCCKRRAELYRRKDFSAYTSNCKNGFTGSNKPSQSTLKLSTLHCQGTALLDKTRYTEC

Turning to `CSc1nc(-c2cccc(NCC(=O)NCc3cn(CCOCCOCCOCCOCCn4cc(COc5ccc([C@@]6(C)CC(C)(C)N(C(C)=O)c7ccc(NC(=O)c8ccc(-c9ccccc9)cc8)cc76)cc5)nn4)nn3)c2)c2c(N)c(C(=O)NC(C)(C)C)sc2n1`, the EC50 in assay [1] (read-out: EC50) was 0.055 µM; in assay [5] (cho-k1) it was “Not Active”. Moreover, in assay [2], the inhibition entry is “inactive”. Also, the half-maximal inhibitory concentration (IC50) in assay [3] (read-out: IC50) was determined as 1.02 µM. Besides, in assay [4], the Imax was 72%.
In the case of `CSc1nc(-c2cccc(NCC(=O)NCc3cn(CCOCCOCCN=[N+]=[N-])nn3)c2)c2c(N)c(C(=O)NC(C)(C)C)sc2n1`, the EC50 in assay [1] (read-out: EC50) worked out at 0.005 µM; in assay [5] (read-out: EC50) it was 0.397 µM. The inhibition result in assay [2] was “inactive”. In addition, the maximal effect (Emax) in assay [6] stood at 81%. Also, in assay [3] (cho-k1), the 50% inhibitory concentration (IC50) result is listed as “Not Active”.
`CSc1nc(-c2cccc(NCC(=O)NCc3cn(CCOCCOCCOCCn4cc(COc5ccc([C@]6(C)CC(C)(C)N(C(C)=O)c7ccc(NC(=O)c8ccc(-c9ccccc9)cc8)cc76)cc5)nn4)nn3)c2)c2c(N)c(C(=O)NC(C)(C)C)sc2n1`: in assay [1] (read-out: EC50), the EC50 was 0.057 µM. In assay [2], the inhibition result was “inactive”. Besides, the IC50 result in assay [3] (cho-k1) is listed as “Not Active”. Also, in assay [7], the maximal response (Emax) worked out at 31%.
In the case of `CSc1nc(-c2cccc(NCC(=O)NCc3cn(CCOCCOCCn4cc(COc5ccc([C@]6(C)CC(C)(C)N(C(C)=O)c7ccc(NC(=O)c8ccc(-c9ccccc9)cc8)cc76)cc5)nn4)nn3)c2)c2c(N)c(C(=O)NC(C)(C)C)sc2n1`, the EC50 in assay [1] (read-out: EC50) is 0.075 µM. The inhibition entry in assay [2] was “inactive”. Also, in assay [3] (cho-k1), the IC50 entry is “Not Active”. Further, the Emax in assay [7] turned out to be 18%.
For `CSc1nc(-c2cccc(NCC(=O)NCc3cn(CCn4cc(COc5ccc([C@@]6(C)CC(C)(C)N(C(C)=O)c7ccc(NC(=O)c8ccc(-c9ccccc9)cc8)cc76)cc5)nn4)nn3)c2)c2c(N)c(C(=O)NC(C)(C)C)sc2n1`, the EC50 was 0.01 µM in assay [1] (read-out: EC50) and “Not Active” in assay [5] (cho-k1). Moreover, the inhibition result in assay [2] is “inactive”. Further, in assay [4], the Imax was found to be 65%.
For the compound `CSc1nc(-c2cccc(NCC(=O)NCc3cn(CCn4cc(COc5ccc([C@]6(C)CC(C)(C)N(C(C)=O)c7ccc(NC(=O)c8ccc(-c9ccccc9)cc8)cc76)cc5)nn4)nn3)c2)c2c(N)c(C(=O)NC(C)(C)C)sc2n1`, the EC50 in assay [1] (read-out: EC50) was 0.024 µM. In assay [2], the inhibition result is “inactive”. For the same compound, the IC50 result in assay [3] (cho-k1) is listed as “Not Active”. Further, in assay [7], the maximum response (Emax) is 43%.
Turning to `CSc1nc(-c2cccc(NCC(=O)NCc3cn(CCOCCOCCn4cc(COc5ccc([C@@]6(C)CC(C)(C)N(C(C)=O)c7ccc(NC(=O)c8ccc(-c9ccccc9)cc8)cc76)cc5)nn4)nn3)c2)c2c(N)c(C(=O)NC(C)(C)C)sc2n1`, the EC50 in assay [1] (read-out: EC50) is 0.043 µM; in assay [5] (cho-k1), “Not Active”. Moreover, the inhibition entry in assay [2] is “inactive”. The concentration for half-maximal inhibition (IC50) in assay [3] (read-out: IC50) was 0.92 µM. In assay [4], the Imax came out at 73%.
`CC(=O)N1c2ccc(NC(=O)c3ccc(-c4ccccc4)cc3)cc2[C@@](C)(c2ccc(OCc3cn(CCOCCOCCN=[N+]=[N-])nn3)cc2)CC1(C)C`: the 50% effective concentration (EC50) entry in assay [1] (cho-k1) and in assay [5] (cho-k1) was “Not Active” each time. Also, the inhibition entry in assay [2] is “inactive”. Also, in assay [3] (read-out: IC50), the concentration for half-maximal inhibition (IC50) was 0.324 µM.
For the compound `C#CCOc1ccc([C@@]2(C)CC(C)(C)N(C(C)=O)c3ccc(NC(=O)c4ccc(-c5ccccc5)cc4)cc32)cc1`, the EC50 result in assay [1] (cho-k1) and in assay [5] (cho-k1) was “Not Active” in each case. Moreover, the inhibition entry in assay [2] was “inactive”. Besides, in assay [3] (read-out: IC50), the 50% inhibitory concentration (IC50) is 0.039 µM.
For the compound `CSc1nc(-c2cccc(NCC(=O)NCc3cn(CCOCCn4cc(COc5ccc([C@]6(C)CC(C)(C)N(C(C)=O)c7ccc(NC(=O)c8ccc(-c9ccccc9)cc8)cc76)cc5)nn4)nn3)c2)c2c(N)c(C(=O)NC(C)(C)C)sc2n1`, in assay [1] (read-out: EC50), the EC50 was 0.08 µM. Further, the inhibition entry in assay [2] was “inactive”. Besides, the IC50 entry in assay [3] (cho-k1) was “Not Active”. In assay [7], the Emax is 44%.
Take `CSc1nc(-c2cccc(NCC(=O)NCc3cn(CCOCCOCCOCCn4cc(COc5ccc([C@@]6(C)CC(C)(C)N(C(C)=O)c7ccc(NC(=O)c8ccc(-c9ccccc9)cc8)cc76)cc5)nn4)nn3)c2)c2c(N)c(C(=O)NC(C)(C)C)sc2n1`: the concentration for a half-maximal effect (EC50) in assay [1] (read-out: EC50) was 0.061 µM; in assay [5] (cho-k1), “Not Active”. For the same compound, the inhibition result in assay [2] was “inactive”. For the same compound, the IC50 in assay [3] (read-out: IC50) turned out to be 1.66 µM. For the same compound, the Imax in assay [4] turned out to be 65%.
Take `CSc1nc(-c2cccc(NCC(=O)NCc3cn(CCOCCOCCOCCOCCn4cc(COc5ccc([C@]6(C)CC(C)(C)N(C(C)=O)c7ccc(NC(=O)c8ccc(-c9ccccc9)cc8)cc76)cc5)nn4)nn3)c2)c2c(N)c(C(=O)NC(C)(C)C)sc2n1`: the EC50 in assay [1] (read-out: EC50) worked out at 0.039 µM. The inhibition entry in assay [2] was “inactive”. The IC50 result in assay [3] (cho-k1) is recorded as “Not Active”. Further, in assay [7], the Emax came to 39%.
Regarding `CSc1nc(-c2cccc(NCC(=O)NCc3cn(CCOCCn4cc(COc5ccc([C@@]6(C)CC(C)(C)N(C(C)=O)c7ccc(NC(=O)c8ccc(-c9ccccc9)cc8)cc76)cc5)nn4)nn3)c2)c2c(N)c(C(=O)NC(C)(C)C)sc2n1`, the results for the 50% effective concentration (EC50) in assay [1] (read-out: EC50) and in assay [5] (cho-k1) were 0.027 µM and “Not Active”, respectively. In addition, the inhibition result in assay [2] is “inactive”. Also, the Imax in assay [4] came out at 75%.
Take `C#CCNC(=O)CNc1cccc(-c2nc(SC)nc3sc(C(=O)NC(C)(C)C)c(N)c23)c1`: the EC50 in assay [1] (read-out: EC50) was found to be 0.001 µM; in assay [5] (read-out: EC50) it was 0.126 µM. In addition, the inhibition entry in assay [2] was “inactive”. Further, the Emax in assay [6] came to 78%. Moreover, in assay [3] (cho-k1), the 50% inhibitory concentration (IC50) result is recorded as “Not Active”.
